Laboratory results published in paper PMC3528973 (Bioorganic & medicinal chemistry letters, 2011).
Values after ≈ are worked out from the molar mass of the structure shown. Like-named read-outs stand apart in the source and are kept apart here.

Legend:
[1] = system: BJeLR (expressing HRAS^G12V); details: cited from earlier work
[2] = Stability/reactivity toward glutathione; assay type: physicochemical
[3] = system: BJeH-LT (isogenic to BJeLR without HRAS^G12V); assay: Cell viability counterscreen in isogenic BJeH-LT cells; assay type: cell-based; details: read-out: IC50 BJeH-LT
Method in brief: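 IC50 measured in BJeH-LT cells, the isogenic partner of BJeLR lacking mutant HRAS; each reported value is the mean of experiments run in triplicate.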

[4] = system: BJeLR (expressing HRAS^G12V); details: for increase in activity compared to 2a: BJeLR
[5] = system: BJeLR (expressing HRAS^G12V); assay: cells; details: read-out: IC50 BJeLR
[6] = system: DRD (expressing HRAS^G12V with alternative oncogenic constructs); assay: Cell viability in DRD cells; assay type: cell-based

Row | SMILES | IC50 [3] [µg/mL] | activity in the cell assays (in words) [4] | IC50 [5] [µg/mL] | further results
1 | COc1ccc(N(C(=O)CCl)C(C(=O)NCn2nnc3ccccc32)c2cccs2)cc1Cl (stereo not shown) [Compound 1r] |  |  |  | aqueous solubility (in words) (Aqueous solubility; compared to 1a): did not improve solubility
2 | COC(=O)c1ccc(C2c3[nH]c4ccccc4c3C[C@@H](C(=O)OC)N2C(=O)CCl)cc1 (stereo partly shown) [RSL3] |  |  |  | selectivity vs BJeH-LT ([1]; BJeLR vs BJeH-LT): approximately 8 fold; IC50 ([1]; read-out: IC50 in BJeLR, BJeLR): 100 nM
3 | COc1ccc(N(C(=O)CCl)C(C(=O)NCCc2ccccc2)c2cccs2)cc1Cl (stereo not shown) [Compound 1a] |  |  |  | GSH adduct observed ([2]; 48 hours incubation in PBS/DMSO (1/2) at room temperature, GSH 5 mM): 20%; time in which formation of the GSH adduct was observed ([2]; base (triethylamine) added): 1 h; solubility (Aqueous solubility): < 1 µM
4 | CCC(=O)N1CCN(C(=O)c2noc(C)c2[N+](=O)[O-])CC1 [Compound 2p] | > 20 | inactive | > 20 | 
5 | Cc1onc(C(=O)NCc2ccc(F)cc2)c1[N+](=O)[O-] [Compound 2o] | > 20 | inactive | > 20 | 
6 | Cn1ncc([N+](=O)[O-])c1C(=O)N1CCN(C(c2ccccc2)c2ccccc2)CC1 [Compound 2j] | > 20 |  | > 20 | 
7 | COc1ccccc1N1CCN(C(=O)c2noc(C)c2[N+](=O)[O-])CC1 [Compound 2q] | > 20 | inactive | > 20 | 
8 | COc1ccc(N(C(=O)CCl)C(C(=O)NCCc2ccccc2)c2nc(C)cs2)cc1Cl (stereo not shown) [Compound 1k] |  | inactive |  | 
9 | Cc1onc(C(=O)N2CCOCC2)c1[N+](=O)[O-] [Compound 2n] | > 20 | inactive | > 20 | 
10 | COc1ccc(N(C(=O)CCl)C(C(=O)NCS(=O)(=O)c2ccc(C)cc2)c2cccs2)cc1Cl (stereo not shown) [Compound 1q] |  |  |  | solubility (Aqueous solubility): 16 µM (≈ 8.66 µg/mL)
11 | Cc1ccc(C(=O)N2CCN(C(c3ccccc3)c3ccccc3)CC2)c([N+](=O)[O-])c1 [Compound 2l] | > 20 | inactive | > 20 | 
12 | O=C(c1n[nH]cc1[N+](=O)[O-])N1CCN(C(c2ccccc2)c2ccccc2)CC1 [Compound 2h] | > 20 |  | > 20 | 
13 | Cn1cc([N+](=O)[O-])c(C(=O)N2CCN(C(c3ccccc3)c3ccccc3)CC2)n1 [Compound 2i] | > 20 |  | > 20 | 
14 | Cc1onc(C(=O)N2CCN(C(c3ccc(F)cc3)c3ccc(F)cc3)CC2)c1[N+](=O)[O-] [Compound 2w] |  |  |  | increase in activity compared to 2a [4]: 5 fold
15 | O=C(c1ccc([N+](=O)[O-])o1)N1CCN(C(c2ccccc2)c2ccccc2)CC1 [Compound 2m] |  | inactive | > 20 | 
16 | Cc1onc(C(=O)N2CCN(C(c3ccccn3)c3ccccn3)CC2)c1[N+](=O)[O-] [Compound 2u] | > 20 | inactive | > 20 | 
17 | Cc1onc(C(=O)N2CCN(Cc3ccccc3)CC2)c1[N+](=O)[O-] [Compound 2r] | > 20 | eliminate activity | > 20 | 
18 | Cc1onc(C(=O)N2CCN(C(c3ccc(Cl)cc3)c3ccc(Cl)cc3)CC2)c1[N+](=O)[O-] [Compound 2y] |  |  |  | increase in activity compared to 2a [4]: 14 fold; selectivity for the DRD vs the BJeH cell line ([6]; DRD (HRAS^G12V) vs BJeH (non expressing HRAS^G12V)): 6 fold; increase in activity compared to the hit compound 2a ([6]; DRD cell line): 16 fold
19 | Cc1onc(C(=O)NCCNC(c2ccccc2)c2ccccc2)c1[N+](=O)[O-] [Compound 2t] | > 20 |  |  | 
20 | O=C(c1cc([N+](=O)[O-])ccn1)N1CCN(C(c2ccccc2)c2ccccc2)CC1 [Compound 2k] |  | weak inhibitor |  | 
21 | Cc1onc(C(=O)N2CCN(C(c3ccncc3)c3ccncc3)CC2)c1[N+](=O)[O-] [Compound 2v] | > 20 | inactive | > 20 | 
